16 compounds from ChEMBL document CHEMBL1268891, “Novel synthetic 2-amino-10-(3,5-dimethoxy)benzyl-9(10H)-acridinone derivatives as potent DNA-binding antiproliferative agents” (Bioorg Med Chem, 2010) can be followed below.

The term IC50 denotes the concentration needed to halve the response being measured. A high value points to weaker potency.

The structures appear in SMILES notation. Activity calls are given as the source filed them. The rule behind the calls is not given here.

In test [1] the target is T1, DNA topoisomerase 1 (Homo sapiens) (UniProt P11387).
T1 sequence (whole entry): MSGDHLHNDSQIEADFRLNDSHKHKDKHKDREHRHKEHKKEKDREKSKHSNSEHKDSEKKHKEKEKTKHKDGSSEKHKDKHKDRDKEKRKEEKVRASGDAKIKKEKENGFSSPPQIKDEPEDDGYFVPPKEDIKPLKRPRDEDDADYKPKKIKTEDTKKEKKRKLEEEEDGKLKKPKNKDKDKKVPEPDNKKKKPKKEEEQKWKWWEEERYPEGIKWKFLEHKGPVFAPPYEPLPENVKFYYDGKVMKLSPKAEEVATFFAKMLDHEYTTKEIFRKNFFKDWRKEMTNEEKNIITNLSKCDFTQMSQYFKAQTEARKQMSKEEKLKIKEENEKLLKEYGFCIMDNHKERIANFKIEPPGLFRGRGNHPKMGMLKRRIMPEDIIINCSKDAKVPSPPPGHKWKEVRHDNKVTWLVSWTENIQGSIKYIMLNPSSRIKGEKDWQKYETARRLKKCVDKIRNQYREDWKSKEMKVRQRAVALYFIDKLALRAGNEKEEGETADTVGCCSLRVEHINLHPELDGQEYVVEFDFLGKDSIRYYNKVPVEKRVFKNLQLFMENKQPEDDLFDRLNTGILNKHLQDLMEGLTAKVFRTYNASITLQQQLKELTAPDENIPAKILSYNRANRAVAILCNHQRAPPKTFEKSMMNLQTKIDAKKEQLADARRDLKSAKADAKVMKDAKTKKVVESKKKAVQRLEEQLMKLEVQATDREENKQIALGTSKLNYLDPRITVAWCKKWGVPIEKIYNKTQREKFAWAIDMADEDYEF
Description: Inhibition of human recombinant DNA topoisomerase 1-mediated DNA cleavage assessed as relaxation of supercoiled pBR322 plasmid DNA at 250 uM […] by ethidium bromide staining. Put shortly:
(§1)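 pBR322 (100 ng) incubated with 1.0 unit recombinant human topoisomerase I, with or without compound (10–50 or 250 μM), for 30 min at 37 °C. DMSO control included. Products run on 1% agarose in TAE at 100 V for 25 min and stained with ethidium bromide.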

The target of test [2] is T1, DNA topoisomerase 1 (Homo sapiens). Kind of test: Inhibition of human recombinant DNA topoisomerase 1-mediated DNA cleavage assessed as relaxation of supercoiled pBR322 plasmid DNA at 50 uM […] by ethidium bromide staining. The method, boiled down:
as §1

Another test concerns CCRF-CEM. Kind of test: Cytotoxicity against human CCRF-CEM cells after 48 hrs by MTT assay. In kind it is functional, cell-based. The method, boiled down:
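CCRF-CEM cells grown in RPMI 1640 with 10% FBS and penicillin/streptomycin at 37 °C, 5% CO₂. Seeded at 2×10^5 cells/mL and exposed to graded doses from DMSO stock, in quintuplicate, for 48 h. MTT (5 mg/mL) added for 4 h, formazan dissolved in DMSO and read at 490 nm. IC50 is the concentration giving 50% growth inhibition.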
(Tetrazolium dyes change colour on reduction, which living cells bring about.)

Test [3] relates to Calf thymus DNA. Description: Binding affinity to calf thymus DNA assessed as intercalation at 20 uM by fluorescence emission spectral analysis. In kind it is nucleic-acid assay. The conditions noted are these: Bos taurus. Put shortly: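 Compound at about 20 μM final (from 5 mM DMSO stock) in 10 mM Tris-HCl, 50 mM NaCl, pH 7.2, with or without ct DNA at 20 or 40 μM final. Emission recorded after equilibrium on excitation at 380 nm. DNA concentration set by A260 (6600 M⁻¹ cm⁻¹ per phosphate; A260:A280 1.87).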

Another test deals with A549. Kind of test: Cytotoxicity against human A549 cells after 48 hrs by MTT assay. In kind it is functional, cell-based. As to conditions: A549, 48 h. The method, boiled down:
(§2)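 A549, HepG2 and MCF7 cells grown in DMEM with 10% FBS and penicillin/streptomycin at 37 °C, 5% CO₂. Seeded at 2×10^5 cells/mL and treated with graded doses from DMSO stock, in quintuplicate, for 48 h. MTT added for 4 h, formazan dissolved in DMSO and read at 490 nm. IC50 is the concentration giving 50% growth inhibition.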

For test [4], the system named is Calf thymus DNA. Kind of test: Binding affinity to calf thymus DNA assessed as intercalation by UV-vis spectral analysis. The test is classed as nucleic-acid assay. As to conditions: Bos taurus. Put shortly:
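Compound at 40 μM titrated with ct DNA at 0–80 μM in 10 mM Tris-HCl, 50 mM NaCl, pH 7.2. Incubated 5 min, then spectra read in a 1.0 cm quartz cell. Kb obtained from a plot of [DNA]/(εa−εf) against [DNA], with DNA concentration in base pairs.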

For the next test, the system named is HepG2. Kind of test: Cytotoxicity against human HepG2 cells after 48 hrs by MTT assay. The test is classed as functional, cell-based. The conditions noted are these: HepG2, 48 h. The method, boiled down:
as §2

A further test relates to MCF7. Description: Cytotoxicity against human MCF7 cells after 48 hrs by MTT assay. As to conditions: MCF7, 48 h. The test is classed as functional, cell-based. The method, boiled down:
as §2

Turning to `COc1cc(Cn2c3ccccc3c(=O)c3ccccc32)cc(OC)c1`, the outcome in test [1] was Active. The result in test [2] was inactive.

In the case of `COc1cc(Cn2c3ccccc3c(=O)c3cc(NC(=O)C(C)N)ccc32)cc(OC)c1` (stereo unspecified), the midpoint of inhibition with CCRF-CEM, the IC50, lay at 610 nM. The result in test [1] was Active. The result in test [2] was inactive.

In turn, `COc1cc(Cn2c3ccccc3c(=O)c3cc(NC(=O)CCN4CCCCC4)ccc32)cc(OC)c1` registered an IC50 in the test on CCRF-CEM of 600 nM. The result in test [1] was Active. In addition, the result in test [2] was inactive.

Consider `COc1cc(Cn2c3ccccc3c(=O)c3cc(NC(=O)C(N)CCCCN)ccc32)cc(OC)c1` (stereo unspecified), for which, in the test with CCRF-CEM, the IC50 was 750 nM. The result in test [1] was Active. Further, in test [2], the result was inactive.

In the test on CCRF-CEM, `COc1cc(Cn2c3ccccc3c(=O)c3cc(NC(=O)CCCCCN)ccc32)cc(OC)c1` yielded a half-inhibitory concentration (IC50) of 750 nM. Also, the outcome in test [1] was Active. For the same compound, the result in test [2] was inactive.

Turning to `COc1cc(Cn2c3ccccc3c(=O)c3cc(NC(=O)CN)ccc32)cc(OC)c1`, the outcome (in the test on Calf thymus DNA [3]; in test [2]) was Active. Further, the IC50 worked out at 390 nM in the test on CCRF-CEM, 3.4 µM in the test on A549, 6.5 µM in the test with HepG2 and 11.7 µM with MCF7. For the same compound, the Kb with Calf thymus DNA [4] was 1.5 ×10⁵ /M.

`COc1cc(Cn2c3ccccc3c(=O)c3cc(NC(=O)CCN4CCCC4)ccc32)cc(OC)c1`: the result (in the test with Calf thymus DNA [3]; in test [1]) was Active. Besides, the IC50 amounted to 280 nM in the test on CCRF-CEM, 25.9 µM with A549, 4 µM with HepG2 and 5.7 µM in the test on MCF7. Further, the Kb with Calf thymus DNA [4] turned out to be 5 ×10⁴ /M. Besides, the outcome in test [2] was inactive.

In the test on CCRF-CEM, `COc1cc(Cn2c3ccccc3c(=O)c3cc(NC(=O)C(N)C(C)C)ccc32)cc(OC)c1` (stereo unspecified) yielded an IC50 of 810 nM. Also, the result in test [1] was Active. Moreover, the result in test [2] was inactive.

Compound `COc1cc(Cn2c3ccccc3c(=O)c3cc(NC(=O)CCCCN)ccc32)cc(OC)c1` registered an IC50 in the test on CCRF-CEM of 1190 nM. Further, in test [1], the result was Active. Moreover, in test [2], the outcome was inactive.

The compound `COc1cc(Cn2c3ccccc3c(=O)c3cc(NC(=O)CCN)ccc32)cc(OC)c1` came in with an IC50 with CCRF-CEM of 2550 nM. Besides, the outcome in test [1] was Active. Also, the outcome in test [2] was inactive.

In the test with CCRF-CEM, `COc1cc(Cn2c3ccccc3c(=O)c3cc(NC(=O)CCN(CCO)CCO)ccc32)cc(OC)c1` displayed an IC50 of 950 nM. The result in test [1] was Active. Further, the outcome in test [2] was inactive.

The compound `COc1cc(Cn2c3ccccc3c(=O)c3cc(NC(=O)CCN4CCOCC4)ccc32)cc(OC)c1` registered an IC50 with CCRF-CEM of 3010 nM. In test [1], the outcome was Active. Further, the result in test [2] was inactive.

For the compound `COc1cc(Cn2c3ccccc3c(=O)c3cc(NC(=O)CCCN)ccc32)cc(OC)c1`, in the test with CCRF-CEM, the IC50 is 670 nM. The outcome in test [1] was Active. For the same compound, the result in test [2] was inactive.

As for `COc1cc(Cn2c3ccccc3c(=O)c3cc(NC(=O)CCN(C)C)ccc32)cc(OC)c1`, half-maximal inhibition with CCRF-CEM (IC50) was put at 910 nM. In addition, in test [1], the result was Active. Besides, the outcome in test [2] was inactive.

In the test on CCRF-CEM, `COc1cc(Cn2c3ccccc3c(=O)c3cc(NC(=O)CCN4CCC(O)CC4)ccc32)cc(OC)c1` had an IC50 of 640 nM. Besides, in test [1], the result was Active. In addition, the result in test [2] was inactive.

Consider `CCN(CC)CCC(=O)Nc1ccc2c(c1)c(=O)c1ccccc1n2Cc1cc(OC)cc(OC)c1`, for which, in the test on CCRF-CEM, the midpoint of inhibition, the IC50, lay at 720 nM. In addition, in test [1], the outcome was Active. The outcome in test [2] was inactive.
